{"source": "ChEMBL document CHEMBL2040833", "about": "“Metabolism-based synthesis, biologic evaluation and SARs analysis of O-methylated analogs of quercetin as thrombin inhibitors” (Eur J Med Chem, 2012)", "key": {"[1]": {"target": "Thrombin (Oryctolagus cuniculus) (UniProt Q28731)", "assay": "Inhibition of thrombin in New Zealand rabbit plasma assessed as fibrinogen level at 100 uM by coagulometry", "procedure,_shortened": "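Citrated rabbit platelet-poor plasma (3000 rpm 10 min). 10 µl PPP incubated with 90 µl imidazole buffer 3 min at 37 °C, then 50 µl FIB agent and 10 µl sample (in 80% ethanol) added; fibrinogen content read on coagulometer with commercial kit; reduction in FIB content scored.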"}, "[2]": {"target": "Thrombin (Oryctolagus cuniculus) (UniProt Q28731)", "assay": "Inhibition of thrombin in New Zealand rabbit plasma assessed as thrombin time at 100 uM after 3 mins by coagulometry", "procedure,_shortened": "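Using citrated rabbit platelet-poor plasma, 40 µl PPP was held 3 min at 37 °C, then 40 µl thrombin solution and 20 µl sample (in 80% ethanol) were added for 3 min at 37 °C. Clotting time was measured by coagulometer with a commercial kit, and prolongation was scored.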"}, "[3]": {"target": "Thrombin (Oryctolagus cuniculus) (UniProt Q28731)", "assay": "Inhibition of thrombin in New Zealand rabbit plasma assessed as activated partial thromboplastin time at 100 uM after 3 mins by coagulometry", "procedure,_shortened": "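Sample in 80% ethanol; 10 µl sample and 50 µl PPP incubated with 50 µl APTT-activating agent 3 min at 37 °C, then 50 µl CaCl2 added; clotting time by coagulometer with commercial kit; prolongation scored.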"}, "[4]": {"target": "Thrombin (Oryctolagus cuniculus) (UniProt Q28731)", "assay": "Inhibition of thrombin in New Zealand rabbit plasma assessed as prothrombin time at 100 uM by coagulometry", "procedure,_shortened": "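40 µl PPP preincubated 3 min at 37 °C, then 40 µl thromboplastin agent plus 20 µl sample (in 80% ethanol) added; clotting read by coagulometer with commercial kit; activity expressed as INR increase.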"}}, "data": [{"smiles": "COc1cc(-c2oc3cc(O)cc(OC)c3c(=O)c2O)ccc1O", "values": [{"measurement": "Activity", "setting": "[1]", "result": 6.2, "unit": "g/L"}, {"measurement": "TT", "setting": "[2]", "result": 22.3, "unit": "s"}, {"measurement": "APTT", "setting": "[3]", "result": 57.6, "unit": "s"}, {"measurement": "PT", "setting": "[4]", "result": 5.8, "unit": "s"}]}, {"smiles": "COc1cc(O)c2c(=O)c(O)c(-c3ccc(OC)c(O)c3)oc2c1", "values": [{"measurement": "Activity", "setting": "[1]", "result": 5.9, "unit": "g/L"}, {"measurement": "TT", "setting": "[2]", "result": 14.8, "unit": "s"}, {"measurement": "APTT", "setting": "[3]", "result": 46.2, "unit": "s"}, {"measurement": "PT", "setting": "[4]", "result": 7.4, "unit": "s"}]}, {"smiles": "COc1ccc(-c2oc3cc(O)cc(O)c3c(=O)c2O)cc1O", "values": [{"measurement": "Activity", "setting": "[1]", "result": 7.5, "unit": "g/L"}, {"measurement": "TT", "setting": "[2]", "result": 16.6, "unit": "s"}, {"measurement": "APTT", "setting": "[3]", "result": 49.8, "unit": "s"}, {"measurement": "PT", "setting": "[4]", "result": 6.9, "unit": "s"}]}, {"smiles": "COc1c(-c2ccc(O)c(O)c2)oc2cc(O)cc(OC)c2c1=O", "values": [{"measurement": "Activity", "setting": "[1]", "result": 5.4, "unit": "g/L"}, {"measurement": "TT", "setting": "[2]", "result": 20, "unit": "s"}, {"measurement": "APTT", "setting": "[3]", "result": 63.7, "unit": "s"}, {"measurement": "PT", "setting": "[4]", "result": 5.7, "unit": "s"}]}, {"smiles": "COc1cc(OC)c2c(=O)c(OC)c(-c3ccc(OC)c(OC)c3)oc2c1", "values": [{"measurement": "Activity", "setting": "[1]", "result": 8.9, "unit": "g/L"}, {"measurement": "TT", "setting": "[2]", "result": 11.6, "unit": "s"}, {"measurement": "APTT", "setting": "[3]", "result": 40.3, "unit": "s"}, {"measurement": "PT", "setting": "[4]", "result": 5.2, "unit": "s"}]}, {"smiles": "COc1ccc(-c2oc3cc(O)cc(OC)c3c(=O)c2O)cc1OC", "values": [{"measurement": "Activity", "setting": "[1]", "result": 7.9, "unit": "g/L"}, {"measurement": "TT", "setting": "[2]", "result": 15.9, "unit": "s"}, {"measurement": "APTT", "setting": "[3]", "result": 49.3, "unit": "s"}, {"measurement": "PT", "setting": "[4]", "result": 5.1, "unit": "s"}]}, {"smiles": "COc1ccc(-c2oc3cc(O)cc(O)c3c(=O)c2O)cc1OC", "values": [{"measurement": "Activity", "setting": "[1]", "result": 6.6, "unit": "g/L"}, {"measurement": "TT", "setting": "[2]", "result": 9.9, "unit": "s"}, {"measurement": "APTT", "setting": "[3]", "result": 58.7, "unit": "s"}, {"measurement": "PT", "setting": "[4]", "result": 5.8, "unit": "s"}]}, {"smiles": "COc1c(-c2ccc(O)c(O)c2)oc2cc(O)cc(O)c2c1=O", "values": [{"measurement": "Activity", "setting": "[1]", "result": 4.7, "unit": "g/L"}, {"measurement": "TT", "setting": "[2]", "result": 22.9, "unit": "s"}, {"measurement": "APTT", "setting": "[3]", "result": 50.2, "unit": "s"}, {"measurement": "PT", "setting": "[4]", "result": 4.8, "unit": "s"}]}, {"smiles": "COc1cc(O)c2c(=O)c(OC)c(-c3ccc(O)c(O)c3)oc2c1", "values": [{"measurement": "Activity", "setting": "[1]", "result": 7.3, "unit": "g/L"}, {"measurement": "TT", "setting": "[2]", "result": 22.5, "unit": "s"}, {"measurement": "APTT", "setting": "[3]", "result": 54.7, "unit": "s"}, {"measurement": "PT", "setting": "[4]", "result": 7.3, "unit": "s"}]}, {"smiles": "COc1cc(-c2oc3cc(O)cc(O)c3c(=O)c2O)ccc1O", "values": [{"measurement": "Activity", "setting": "[1]", "result": 5.4, "unit": "g/L"}, {"measurement": "TT", "setting": "[2]", "result": 20.5, "unit": "s"}, {"measurement": "APTT", "setting": "[3]", "result": 82.3, "unit": "s"}, {"measurement": "PT", "setting": "[4]", "result": 5.3, "unit": "s"}]}, {"smiles": "COc1cc(OC)c2c(=O)c(O)c(-c3ccc(O)c(O)c3)oc2c1", "values": [{"measurement": "Activity", "setting": "[1]", "result": 5.1, "unit": "g/L"}, {"measurement": "TT", "setting": "[2]", "result": 21.8, "unit": "s"}, {"measurement": "APTT", "setting": "[3]", "result": 67.6, "unit": "s"}, {"measurement": "PT", "setting": "[4]", "result": 6.9, "unit": "s"}]}, {"smiles": "COc1cc(O)c2c(=O)c(O)c(-c3ccc(O)c(O)c3)oc2c1", "values": [{"measurement": "Activity", "setting": "[1]", "result": 5.4, "unit": "g/L"}, {"measurement": "TT", "setting": "[2]", "result": 23, "unit": "s"}, {"measurement": "APTT", "setting": "[3]", "result": 72.6, "unit": "s"}, {"measurement": "PT", "setting": "[4]", "result": 6.8, "unit": "s"}]}, {"smiles": "COc1cc(O)cc2oc(-c3ccc(O)c(O)c3)c(O)c(=O)c12", "values": [{"measurement": "Activity", "setting": "[1]", "result": 5, "unit": "g/L"}, {"measurement": "TT", "setting": "[2]", "result": 19.4, "unit": "s"}, {"measurement": "APTT", "setting": "[3]", "result": 49.2, "unit": "s"}, {"measurement": "PT", "setting": "[4]", "result": 7.6, "unit": "s"}]}, {"smiles": "COc1cc(O)c2c(=O)c(OC)c(-c3ccc(OC)c(OC)c3)oc2c1", "values": [{"measurement": "Activity", "setting": "[1]", "result": 8.4, "unit": "g/L"}, {"measurement": "TT", "setting": "[2]", "result": 14.2, "unit": "s"}, {"measurement": "APTT", "setting": "[3]", "result": 42.4, "unit": "s"}, {"measurement": "PT", "setting": "[4]", "result": 5.4, "unit": "s"}]}, {"smiles": "COc1cc(O)c2c(=O)c(OC)c(-c3ccc(OC)c(O)c3)oc2c1", "values": [{"measurement": "Activity", "setting": "[1]", "result": 5.3, "unit": "g/L"}, {"measurement": "TT", "setting": "[2]", "result": 14.9, "unit": "s"}, {"measurement": "APTT", "setting": "[3]", "result": 61.7, "unit": "s"}, {"measurement": "PT", "setting": "[4]", "result": 6, "unit": "s"}]}, {"smiles": "O=c1c(O)c(-c2ccc(O)c(O)c2)oc2cc(O)cc(O)c12", "values": [{"measurement": "Activity", "setting": "[1]", "result": 5.8, "unit": "g/L"}, {"measurement": "TT", "setting": "[2]", "result": 19.2, "unit": "s"}, {"measurement": "APTT", "setting": "[3]", "result": 30.3, "unit": "s"}, {"measurement": "PT", "setting": "[4]", "result": 6.2, "unit": "s"}]}]}
